Experimental data published in ChEMBL document CHEMBL1126243, “A novel class of cardiotonic agents: synthesis and biological evaluation of 5-substituted 3,6-dihydrothiadiazin-2-ones with cyclic AMP phosphodiesterase inhibiting and myofibrillar calcium sensitizing properties” (J Med Chem, 1992).

What was measured:
[1] = system: cardiac myofibrillar ATPase (Canis familiaris); assay: Shift induced by 100 uM of compound, of the [Ca2+] concentration required for half-maximal activation of the canine cardiac myofibrillar ATPase; details: Canis lupus familiaris
[2] = molecular target: Phosphodiesterase; PDE3 & PDE4; assay: Inhibition of dog left ventricle sarcoplasmic reticulum bound low-Km c-AMP phosphodiesterase; assay type: protein assay, Canis lupus familiaris
Summary of the method: (§1)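 SR vesicles from dog left ventricle, isolated on a sucrose gradient after Ca2+ oxalate loading. Radiochemical assay at 30 °C with 1 µM [3H]cAMP, 12 mM Tris-HCl, 0.5 mM MgCl2, 137 mM NaCl and 20 mM glucose; products separated on Dowex after 5'-nucleotidase step. Less than 25% substrate hydrolysed. Triplicates at 10 concentrations (10^-9–10^-4 M), DMSO 1%. IC50 from Hill plot of mean curve over at least 3 preparations.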

[3] = system: cardiac myofibrillar ATPase (Canis familiaris); assay: Shift induced by 30 uM of compound, of the [Ca2+] concentration required for half-maximal activation of the canine cardiac myofibrillar ATPase; details: Canis lupus familiaris
Canis familiaris [4] = assay: Peak response for contractility was determined in conscious Dog at the dose of 30 ug/kg by peroral administration and measured as% changes of control; details: route oral
Canis familiaris [5] = assay: Peak response for heart rate was determined in conscious Dog at the dose of 30 ug/kg by peroral administration and measured as% changes of control; details: route oral
[6] = system: cardiac myofibrillar ATPase (Canis familiaris); assay: Change in calcium-induced activation of canine cardiac myofibrillar ATPase at 200 uM; details: Canis lupus familiaris
[7] = Inhibition of dog left ventricle sarcoplasmic reticulum bound low-Km cAMP phosphodiesterase; set-up: species or system Canis lupus familiaris
Summary of the method: as §1

[8] = system: cardiac myofibrillar ATPase (Canis familiaris); assay: Shift induced by 200 uM of compound, of the [Ca2+] concentration required for half-maximal activation of the canine cardiac myofibrillar ATPase; details: Canis lupus familiaris
[9] = system: cardiac myofibrillar ATPase (Canis familiaris); assay: c[Ca2+] concentration required for half-maximal activation of the cardiac myofibrillar ATPase at 100 uM dose of the compound; details: Canis lupus familiaris
[10] = system: cardiac myofibrillar ATPase (Canis familiaris); assay: c[Ca2+] concentration required for half-maximal activation of the cardiac myofibrillar ATPase at 30 uM dose of the compound; details: Canis lupus familiaris
[11] = system: cardiac myofibrillar ATPase (Canis familiaris); assay: Shift induced by 3 uM of compound, of the [Ca2+] concentration required for half-maximal activation of the canine cardiac myofibrillar ATPase; details: Canis lupus familiaris
[12] = system: cardiac myofibrillar ATPase (Canis familiaris); assay: Shift induced by 10 uM of compound, of the [Ca2+] concentration required for half-maximal activation of the canine cardiac myofibrillar ATPase; details: Canis lupus familiaris
[13] = system: cardiac myofibrillar ATPase (Canis familiaris); assay: Shift induced by 1 uM of compound, of the [Ca2+] concentration required for half-maximal activation of the canine cardiac myofibrillar ATPase; details: Canis lupus familiaris

## CC1CC(=O)NN=C1c1ccc2c(c1)C(C)(C)C(=O)N2 (stereo not given)
[1]
  Delta pCa50: -0.09
[2]
  IC50: 240 nM

## CC1SC(=O)NN=C1c1ccc2c(c1)C(C)(C)NC(=O)N2 (stereo not given)
[3]
  Delta pCa50: 0.24
Canis familiaris [4]
  Change: 38%
Canis familiaris [5]
  Change: 9%

## O=C1Cc2cc(C3=NNC(=O)SC3)ccc2N1
[6]
  Delta pCa50: 0.08

## CC1SC(=O)NN=C1c1ccc2c(c1)C1(SCCS1)C(=O)N2 (stereo not given)
[3]
  Delta pCa50: 0.57
[7]
  IC50: 350 nM

## CC1(C)C(=O)Nc2ccc(C3=NNC(=O)SC3)cc21
[6]
  Delta pCa50: 0.16

## CC1NC(=O)NN=C1c1ccc2c(c1)C(C)(C)C(=O)N2 (stereo not given)
[1]
  Delta pCa50: -0.04
[2]
  IC50: 170 nM

## CC1SC(=O)NN=C1c1ccc2c(c1)C1(CC1)C(=O)N2 (stereo not given)
[3]
  Delta pCa50: 0.14
[2]
  IC50: 36 nM

## COc1cc([S+](C)[O-])ccc1-c1nc2cccnc2[nH]1 (stereo not given) [SULMAZOLE]
[7]
  IC50: 140000 nM

## CSC1(C)C(=O)Nc2ccc(C3=NNC(=O)SC3C)cc21 (stereo not given)
[8]
  Delta pCa50: 0.33

## O=C1CCc2cc(C3=NNC(=O)SC3)ccc2N1
[3]
  Delta pCa50: 0

## CSC1(C)C(=O)Nc2ccc(C3=NNC(=O)SC3)cc21 (stereo not given)
[6]
  Delta pCa50: 0.39
[2]
  IC50: 1200 nM

## CC1(C)SC(=O)NN=C1c1ccc2c(c1)C(C)(C)C(=O)N2
[6]
  Delta pCa50: -0.02
[2]
  IC50: 66000 nM

## CSC1(C)C(=O)Nc2ccc(C3=NNC(=O)CC3C)cc21 (stereo not given)
[6]
  Delta pCa50: 0.11

## CC1OC(=O)NN=C1c1ccc2c(c1)C(C)(C)C(=O)N2 (stereo not given)
[1]
  Delta pCa50: 0.04
[2]
  IC50: 960 nM

## CC1SC(=O)NN=C1c1ccc2c(c1)C1(CCCC1)C(=O)N2 (stereo not given)
[3]
  Delta pCa50: 0.35
[2]
  IC50: 1100 nM

## CC1C(=O)Nc2ccc(C3=NNC(=O)SC3)cc21 (stereo not given)
[6]
  Delta pCa50: 0.15

## CSC1(C)C(=O)Nc2ccc(C3=NNC(=O)CC3)cc21 (stereo not given)
[6]
  Delta pCa50: 0.07

## Cc1nc(O)c(N)cc1-c1ccccc1
[6]
  Delta pCa50: 0.1
[2]
  IC50: 18000 nM

## CC1(C)C(=O)Nc2cc3[nH]c(-c4ccncc4)nc3cc21 [ADIBENDAN]
[6]
  Delta pCa50: 0.16
[2]
  IC50: 520 nM

## CC1SC(=O)NN=C1c1ccc2c(c1)CC(C)(C)C(=O)N2 (stereo not given)
[3]
  Delta pCa50: 0.33
Canis familiaris [4]
  Change: 26%
Canis familiaris [5]
  Change: 24%

## CC1SC(=O)NN=C1c1ccc2c(c1)C1(CCCS1)C(=O)N2 (stereo not given)
[3]
  Delta pCa50: 0.37
[2]
  IC50: 1400 nM

## Cc1cc2c(cc1C1=NNC(=O)SC1C)C(C)(C)C(=O)N2 (stereo not given)
[3]
  Delta pCa50: -0.06
[2]
  IC50: 3300 nM

## CC1SC(=O)NN=C1c1ccc2c(c1)C(C)(C)OC(=O)N2 (stereo not given)
[3]
  Delta pCa50: 0.15
Canis familiaris [4]
  Change: 67%
Canis familiaris [5]
  Change: 13%

## Cc1cc(C2=NNC(=O)SC2C)cc2c1NC(=O)C2(C)C (stereo not given)
[3]
  Delta pCa50: 0.26
[7]
  IC50: 240 nM

## CC1(C)C(=O)Nc2ccc(C3=NNC(=O)CC3)cc21
[8]
  Delta pCa50: -0.04

## CC1SC(=O)NN=C1c1ccc2c(c1)C1(CCCCC1)C(=O)N2 (stereo not given)
[3]
  Delta pCa50: 0.39
[2]
  IC50: 1300 nM

## CC1[Se]C(=O)NN=C1c1ccc2c(c1)C(C)(C)C(=O)N2 (stereo not given)
[1]
  Delta pCa50: 0.3
[2]
  IC50: 540 nM

## CC1SC(=O)NN=C1c1ccc2c(c1)C(C)(C)CC(=O)N2 (stereo not given)
[3]
  Delta pCa50: 0.45
Canis familiaris [4]
  Change: 21%
Canis familiaris [5]
  Change: 5%

## CC1SC(=O)NN=C1c1ccc2c(c1)C(C)(C)C(=O)N2 (stereo not given)
[9]
  Delta pCa50: 0.24
Canis familiaris [4]
  Change: 73%
[6]
  Delta pCa50: 0.31
Canis familiaris [5]
  Change: 8%
[2]
  IC50: 330 nM
[10]
  Delta pCa50: 0.09

## Cc1c(C2=NNC(=O)SC2C)ccc2c1C(C)(C)C(=O)N2 (stereo not given)
[3]
  Delta pCa50: -0.07
[7]
  IC50: 9200 nM

## CC1SC(=O)NN=C1c1ccc2c(c1)C1(SCCCS1)C(=O)N2 (stereo not given)
[11]
  Delta pCa50: 0.48
[12]
  Delta pCa50: 0.65
[3]
  Delta pCa50: 0.76
[7]
  IC50: 260 nM
[13]
  Delta pCa50: 0.12

## CSC1C(=O)Nc2ccc(C3=NNC(=O)SC3)cc21 (stereo not given)
[6]
  Delta pCa50: 0.28
